Where two headings read alike, the source gives them in different places.
Experiments:
InkE = target: T1, InkE (Nonomuraea longicatena, UniProt Q27IF2); assay: Isothermal titration calorimetry of FAD with FAD-free; type: binding
T1 sequence (Q27IF2 1-525): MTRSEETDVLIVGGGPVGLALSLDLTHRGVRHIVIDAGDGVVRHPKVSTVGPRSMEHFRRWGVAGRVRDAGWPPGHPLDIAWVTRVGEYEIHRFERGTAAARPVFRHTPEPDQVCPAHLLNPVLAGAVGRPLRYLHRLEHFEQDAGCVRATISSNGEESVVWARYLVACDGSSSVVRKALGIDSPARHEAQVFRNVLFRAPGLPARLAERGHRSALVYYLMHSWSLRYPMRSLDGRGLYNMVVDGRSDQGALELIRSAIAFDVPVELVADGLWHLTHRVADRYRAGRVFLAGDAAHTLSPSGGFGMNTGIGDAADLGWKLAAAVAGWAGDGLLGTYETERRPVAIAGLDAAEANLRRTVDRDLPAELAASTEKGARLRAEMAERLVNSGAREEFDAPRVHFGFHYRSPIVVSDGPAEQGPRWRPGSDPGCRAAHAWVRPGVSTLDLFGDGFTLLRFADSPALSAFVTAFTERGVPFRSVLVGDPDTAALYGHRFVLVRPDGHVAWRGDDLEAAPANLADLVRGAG
Procedure, shortened: (§1)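 Recombinant His-tagged protein was expressed in Rosetta 2 (DE3) pLysS E. coli without added riboflavin (0.1 mM IPTG, 21°C, ~20 h). It was Ni(II)-affinity purified and gel-filtered on Superdex-200. The protein isolates free of FAD, so no stripping step was used. Concentration by A280 using theoretical extinction coefficient. FAD titrated by MicroCal ITC, at least triplicate runs. Single-site Kb converted to Kd.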

RebC-10x = RebC-10x (Lentzea aerocolonigenes, UniProt Q8KI25, A231S/E36D/F216V/G48S/Q117A/Q37A/R239N/R46K/T241V/T38G); assay: Isothermal titration calorimetry of FAD with FAD-free; type: binding
AtmC = target: T2, AtmC (Actinomadura melliaura, UniProt Q0H2X3); assay: Isothermal titration calorimetry of FAD with FAD-free; type: binding
T2 sequence (Q0H2X3 1-534): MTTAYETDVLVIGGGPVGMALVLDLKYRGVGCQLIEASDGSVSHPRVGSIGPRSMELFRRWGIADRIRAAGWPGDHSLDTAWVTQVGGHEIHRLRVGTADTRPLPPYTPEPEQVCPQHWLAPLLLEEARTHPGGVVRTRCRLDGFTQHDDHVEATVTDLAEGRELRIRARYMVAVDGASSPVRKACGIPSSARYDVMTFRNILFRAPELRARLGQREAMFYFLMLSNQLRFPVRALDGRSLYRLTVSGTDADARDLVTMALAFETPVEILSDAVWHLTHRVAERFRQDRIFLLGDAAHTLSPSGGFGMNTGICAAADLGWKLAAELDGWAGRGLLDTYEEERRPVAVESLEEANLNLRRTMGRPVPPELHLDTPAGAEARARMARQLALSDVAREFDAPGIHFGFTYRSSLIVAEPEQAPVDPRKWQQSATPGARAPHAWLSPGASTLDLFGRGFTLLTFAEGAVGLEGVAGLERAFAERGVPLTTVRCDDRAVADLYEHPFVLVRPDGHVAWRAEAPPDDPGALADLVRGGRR
Procedure, shortened: (§2)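 Recombinant His-tagged protein was expressed in Rosetta 2 (DE3) pLysS E. coli (0.1 mM IPTG, 21°C, ~20 h) and captured on Ni(II) resin. Flavin was stripped on-column with 2 M KBr/2 M urea, then the protein was eluted with 200 mM imidazole and gel-filtered on Superdex-200. Concentration by A280 using theoretical extinction coefficient. FAD titrated by MicroCal ITC, at least triplicate runs. Single-site Kb converted to Kd.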

RebC [1] = target: T3, RebC (Lentzea aerocolonigenes, UniProt Q8KI25); type: binding
T3 sequence (Q8KI25 1-529): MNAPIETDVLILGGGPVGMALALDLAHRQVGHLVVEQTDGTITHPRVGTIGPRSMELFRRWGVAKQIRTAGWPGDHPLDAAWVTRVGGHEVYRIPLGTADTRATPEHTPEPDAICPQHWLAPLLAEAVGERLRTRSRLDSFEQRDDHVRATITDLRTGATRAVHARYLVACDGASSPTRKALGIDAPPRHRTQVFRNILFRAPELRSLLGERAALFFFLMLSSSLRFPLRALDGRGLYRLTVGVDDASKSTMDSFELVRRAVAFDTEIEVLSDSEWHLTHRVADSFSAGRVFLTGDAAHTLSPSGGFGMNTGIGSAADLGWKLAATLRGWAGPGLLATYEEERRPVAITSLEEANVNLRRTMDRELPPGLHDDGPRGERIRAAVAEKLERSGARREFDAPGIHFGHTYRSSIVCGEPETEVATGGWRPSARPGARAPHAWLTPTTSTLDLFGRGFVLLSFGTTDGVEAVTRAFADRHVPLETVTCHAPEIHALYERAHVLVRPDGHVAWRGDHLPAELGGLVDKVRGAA
Procedure, shortened: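 Control ITC on RebC purified by Ni(II) affinity and Superdex-200 without the KBr/urea wash, retaining ~68% bound FAD. It tests fitting of partially occupied protein, since the fitting software assumes no ligand in the cell before the first injection. FAD titrated, at least triplicate runs. Single-site Kb converted to Kd.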

StaC = target: T4, StaC (Streptomyces sp. TP-A0274, UniProt A3KBE8); assay: Isothermal titration calorimetry of FAD with FAD-free; type: binding
T4 sequence (A3KBE8 1-545): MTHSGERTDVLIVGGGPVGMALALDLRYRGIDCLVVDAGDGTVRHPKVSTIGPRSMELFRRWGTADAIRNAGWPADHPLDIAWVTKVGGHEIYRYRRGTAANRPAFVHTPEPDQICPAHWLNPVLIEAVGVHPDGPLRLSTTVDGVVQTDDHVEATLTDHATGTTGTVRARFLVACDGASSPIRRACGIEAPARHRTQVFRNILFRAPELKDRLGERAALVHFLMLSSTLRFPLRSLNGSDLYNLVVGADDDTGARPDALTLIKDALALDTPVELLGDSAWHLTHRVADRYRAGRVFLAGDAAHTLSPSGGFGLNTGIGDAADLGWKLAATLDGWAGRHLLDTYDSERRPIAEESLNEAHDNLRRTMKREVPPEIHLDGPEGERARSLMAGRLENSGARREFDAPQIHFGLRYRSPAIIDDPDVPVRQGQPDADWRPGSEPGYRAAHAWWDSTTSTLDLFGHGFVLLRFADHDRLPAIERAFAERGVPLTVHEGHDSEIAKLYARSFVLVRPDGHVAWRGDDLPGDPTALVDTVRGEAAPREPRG
Procedure, shortened: as §1

RebC [2] = target: T3, RebC; assay: Isothermal titration calorimetry of FAD with FAD-free; type: binding
Procedure, shortened: as §2

StaC-10x = assay: Isothermal titration calorimetry, FAD binding to StaC-10x; conditions: StaC-10x versus RebC
Procedure, shortened: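 It was used as isolated at ~33% FAD occupancy, because on-column KBr/urea stripping left the protein non-elutable. Concentration by BioRad protein assay against BSA standard. FAD titrated by ITC, two runs. Single-site Kb converted to an approximate Kd.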

Row | SMILES | Kd (InkE) [µM] | Kd (RebC-10x) [µM] | Kd (AtmC) [µM] | Kd (RebC [1]) [µM] | Kd (StaC) [µM] | Kd (RebC [2]) [µM] | FAD binding weaker than RebC (StaC-10x) [fold]
1 | Cc1cc2nc3c(=O)[nH]c(=O)nc-3n(C[C@H](O)[C@H](O)[C@H](O)COP(=O)(O)OP(=O)(O)OC[C@H]3O[C@@H](n4cnc5c(N)ncnc54)[C@H](O)[C@@H]3O)c2cc1C [FAD, flavin adenine dinucleotide] | 59 | 0.6 ± 0.055 | 0.073 ± 0.028 | 0.031 | 15 | 0.02 ± 0.012 | 
2 | Cc1cc2nc3c(=O)[nH]c(=O)nc-3n(C[C@H](O)[C@H](O)[C@H](O)COP(=O)(O)OP(=O)(O)OC[C@H]3O[C@@H](n4cnc5c(N)ncnc54)[C@H](O)[C@@H]3O)c2cc1C [FAD] |  |  |  |  |  |  | 30

Source: article PMC3437190 (Chemistry & biology, 2012)
